According to ChEMBL document CHEMBL1129254, “3-[2-(N-phenylacetamide)]-1,5-benzodiazepines: orally active, binding selective CCK-A agonists” (J Med Chem, 1996):

How the values were obtained:
[1] = target: T1, Cholecystokinin receptor type A (Cavia porcellus) (UniProt Q63931); assay: In vitro agonist activity against Cholecystokinin type A receptor isolated from guinea pig gall bladder.; assay type: functional, tissue-based
T1 sequence (whole entry): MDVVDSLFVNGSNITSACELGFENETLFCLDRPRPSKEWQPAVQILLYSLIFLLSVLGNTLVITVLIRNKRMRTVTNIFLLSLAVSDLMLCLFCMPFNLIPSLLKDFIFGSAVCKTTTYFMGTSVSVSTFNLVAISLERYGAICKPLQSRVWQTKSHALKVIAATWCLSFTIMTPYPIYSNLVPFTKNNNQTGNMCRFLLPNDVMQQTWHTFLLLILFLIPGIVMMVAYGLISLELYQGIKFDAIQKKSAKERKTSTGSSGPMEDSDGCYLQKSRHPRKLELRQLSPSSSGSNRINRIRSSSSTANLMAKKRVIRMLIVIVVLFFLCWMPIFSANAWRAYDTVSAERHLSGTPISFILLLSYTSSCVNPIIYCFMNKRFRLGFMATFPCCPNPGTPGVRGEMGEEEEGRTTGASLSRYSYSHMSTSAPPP

Cavia porcellus = species on record: Cavia porcellus; assay: Relative efficacy determined by the maximal contraction observed at 30 uM, standardized to CCK-8; assay type: functional
Procedure, shortened: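 Isolated guinea pig gallbladder contraction. Maximal contraction at 30 μM test ligand expressed relative to CCK-8 (1 μM) = 1.0; n ≥ 3.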

Mus musculus [2] = assay: Compound tested in vivo for mouse gallbladder emptying at 0.1 uM/kg, ip; assay type: functional
[3] = target: T2, Gastrin/cholecystokinin type B receptor (Homo sapiens, UniProt P32239); assay: Binding affinity against human Cholecystokinin type B receptor in CHO-K1 cells using [125I]-Bolton-Hunter CCK-8 as radioligand; assay type: cell-based
T2 sequence (P32239 whole entry): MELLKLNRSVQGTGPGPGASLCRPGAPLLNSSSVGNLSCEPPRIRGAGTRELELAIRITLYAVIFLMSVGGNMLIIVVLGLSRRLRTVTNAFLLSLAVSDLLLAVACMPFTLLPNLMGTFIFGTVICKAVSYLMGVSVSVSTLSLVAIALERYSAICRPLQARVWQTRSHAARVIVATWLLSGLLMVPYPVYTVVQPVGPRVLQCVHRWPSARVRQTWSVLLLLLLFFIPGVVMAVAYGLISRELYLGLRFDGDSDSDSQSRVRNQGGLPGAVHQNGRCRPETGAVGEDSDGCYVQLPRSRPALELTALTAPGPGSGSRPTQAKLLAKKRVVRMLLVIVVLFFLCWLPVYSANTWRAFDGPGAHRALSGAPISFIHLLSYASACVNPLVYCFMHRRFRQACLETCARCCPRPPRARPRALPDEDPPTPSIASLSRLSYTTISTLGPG

[4] = target: T3, Cholecystokinin receptor type A (Homo sapiens, UniProt P32238); assay: Binding affinity against human Cholecystokinin type A receptor in membrane preparation isolated from CHO-K1 cells stably transfected with cDNA of human CCK-A using [125I]-Bolton-Hunter CCK-8 as radioligand; assay type: cell membranes
T3 sequence (P32238 whole entry): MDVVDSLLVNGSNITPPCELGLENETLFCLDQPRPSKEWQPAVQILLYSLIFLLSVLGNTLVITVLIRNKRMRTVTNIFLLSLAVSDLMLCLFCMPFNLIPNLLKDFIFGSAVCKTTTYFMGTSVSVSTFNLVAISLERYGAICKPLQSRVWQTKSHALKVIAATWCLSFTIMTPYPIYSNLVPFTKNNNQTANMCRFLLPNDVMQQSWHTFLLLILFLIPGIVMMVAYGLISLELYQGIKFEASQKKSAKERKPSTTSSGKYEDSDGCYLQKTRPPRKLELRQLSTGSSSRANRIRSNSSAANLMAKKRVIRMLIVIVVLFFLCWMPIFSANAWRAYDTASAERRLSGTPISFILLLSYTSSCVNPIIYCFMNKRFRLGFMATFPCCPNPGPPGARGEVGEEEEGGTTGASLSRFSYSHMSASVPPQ

Mus musculus [5] = assay: Compound tested in vivo for mouse gallbladder emptying at 1.0 uM/kg, po; assay type: functional
Mus musculus [6] = assay: Compound tested in vivo for mouse gallbladder emptying at 10 uM/kg, po; assay type: functional

Structure (SMILES) | ED50 [1] | RE (Cavia porcellus) | Activity (Mus musculus [2]) | IC50 [3] | IC50 [4] | Activity (Mus musculus [5]) | Activity (Mus musculus [6])
CSCC[C@H](NC(=O)[C@H](Cc1ccc(OS(=O)(=O)O)cc1)NC(=O)[C@@H](N)CC(=O)O)C(=O)NCC(=O)N[C@@H](Cc1c[nH]c2ccccc12)C(=O)N[C@@H](CCSC)C(=O)N[C@@H](CC(=O)O)C(=O)N[C@@H](Cc1ccccc1)C(N)=O [SINCALIDE] | 2 nM | 1 |  |  |  |  | 
CC(C)N(C(=O)CN1C(=O)C(NC(=O)Nc2ccccc2)C(=O)N(c2ccccc2)c2ccccc21)c1ccccc1 (configuration not stated) | 1600 nM | 0.8 | 78% |  |  |  | 
CC(C)N(C(=O)CN1C(=O)C(NC(=O)Cc2ccccc2)C(=O)N(c2ccccc2)c2ccccc21)c1ccccc1 (configuration not stated) |  | 0.3 |  |  |  |  | 
CC(C)N(C(=O)CN1C(=O)C(C)(CC(=O)Nc2ccccc2)C(=O)N(c2ccccc2)c2ccccc21)c1ccccc1 (configuration not stated) | 200 nM | 0.7 | 73% | 8320 nM | 75.9 nM | 36% | 73%
CCC1(CC(=O)Nc2ccccc2)C(=O)N(CC(=O)N(c2ccccc2)C(C)C)c2ccccc2N(c2ccccc2)C1=O (configuration not stated) | 780 nM | 0.6 | 68% | 794 nM |  | 45% | 42%
CC(C)N(C(=O)CN1C(=O)C(CC(=O)Nc2ccccc2)(Cc2ccccc2)C(=O)N(c2ccccc2)c2ccccc21)c1ccccc1 (configuration not stated) |  |  |  | 8910 nM | 389 nM |  | 
CC(C)N(C(=O)CN1C(=O)C(NC(=O)Oc2ccccc2)C(=O)N(c2ccccc2)c2ccccc21)c1ccccc1 (configuration not stated) |  | 0.2 |  |  |  |  | 
CC(C)N(C(=O)CN1C(=O)C(CC(=O)Nc2ccccc2)C(=O)N(c2ccccc2)c2ccccc21)c1ccccc1 (configuration not stated) | 430 nM | 0.5 | 63% | 832 nM | 155 nM | 34% | 
CC(C)N(C(=O)CN1C(=O)C(OC(=O)Nc2ccccc2)C(=O)N(c2ccccc2)c2ccccc21)c1ccccc1 (configuration not stated) |  | 0.2 |  |  |  |  | 
CC(C)N(C(=O)CN1C(=O)C(C)(NC(=O)Nc2ccccc2)C(=O)N(c2ccccc2)c2ccccc21)c1ccccc1 (configuration not stated) | > 10000 nM | 0.5 |  | 282 nM |  |  | 
